Assay results taken from ChEMBL document CHEMBL1153878, “Hansch analysis of veratric acid derivatives as antimicrobial agents” (2009).
≈ marks a conversion by molar mass, not a printed value.

Assays:
Format in all cases: functional
[1] = tested on: Staphylococcus aureus; assay: Antibacterial activity against Staphylococcus aureus MTCC 1430 by serial dilution method; parameters: -logMIC: scale not given here; conditions: for MIC: Staphylococcus aureus, MTCC 1430, read-out: MIC
In short: (§1)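 Tube serial dilution in 1 ml sterile double strength nutrient broth I.P., test range […] per ml. Inoculum: […] of a saline suspension at 10⁵ cfu/ml from a fresh 24-h culture, grown in double strength nutrient broth at 37 ± 1 °C. […] Exact MIC refined by further dilution of the stock.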

[2] = tested on: Bacillus subtilis; assay: Antibacterial activity against Bacillus subtilis MTCC 2423 by serial dilution method; parameters: -logMIC: unit not given here; conditions: for MIC: Bacillus subtilis, MTCC 2423, read-out: MIC; in short: as §1
[3] = tested on: Escherichia coli; assay: Antibacterial activity against Escherichia coli MTCC 739 by serial dilution method; parameters: -logMIC: scale not given here; conditions: for MIC: Escherichia coli, MTCC 739, read-out: MIC; in short: as §1
[4] = tested on: Candida albicans; assay: Antifungal activity against Candida albicans MTCC 227 by serial dilution method; parameters: -logMIC: unit not given here; conditions: for MIC: Candida albicans, MTCC 227, read-out: MIC
[5] = tested on: Aspergillus niger; assay: Antifungal activity against Aspergillus niger MTCC 2425 by serial dilution method; parameters: -logMIC: scale not given here; conditions: for MIC: Aspergillus niger, MTCC 2425, read-out: MIC

| SMILES | MIC [1] [mg/L] | MIC [2] [mg/L] | MIC [3] [mg/L] | MIC [4] [mg/L] | MIC [5] [mg/L] | -logMIC [1] | -logMIC [2] | -logMIC [3] | -logMIC [4] | -logMIC [5] |
| --- | --- | --- | --- | --- | --- | --- | --- | --- | --- | --- |
| COc1ccc(C(=O)Nc2cccc(Cl)c2)cc1OC | 20 (≈ 68.6 µM) | 12 (≈ 41.1 µM) | 17 (≈ 58.3 µM) | 15 (≈ 51.4 µM) | 14 (≈ 48 µM) | 1.17 | 1.39 | 1.23 | 1.29 | 1.32 |
| COc1ccc(C(=O)NN)cc1OC | 23 (≈ 117 µM) | 14 (≈ 71.4 µM) | 23 (≈ 117 µM) | 14 (≈ 71.4 µM) | 15 (≈ 76.5 µM) | 0.93 | 1.15 | 0.93 | 1.15 | 1.12 |
| COc1ccc(C(=O)NCc2ccccc2)cc1OC | 19 (≈ 70 µM) | 13 (≈ 47.9 µM) | 19 (≈ 70 µM) | 13 (≈ 47.9 µM) | 12 (≈ 44.2 µM) | 1.15 | 1.32 | 1.15 | 1.32 | 1.36 |
| COc1ccc(C(=O)N2CCOCC2)cc1OC | 21 (≈ 83.6 µM) | 13 (≈ 51.7 µM) | 17 (≈ 67.7 µM) | 11 (≈ 43.8 µM) | 12 (≈ 47.8 µM) | 1.08 | 1.28 | 1.17 | 1.37 | 1.33 |
| COc1ccc(C(=O)Nc2ccc(Br)cc2)cc1OC | 19 (≈ 56.5 µM) | 13 (≈ 38.7 µM) | 19 (≈ 56.5 µM) | 15 (≈ 44.6 µM) | 12.5 (≈ 37.2 µM) | 1.25 | 1.4 | 1.25 | 1.34 | 1.44 |
| COc1ccc(C(=O)Nc2ccccc2)cc1OC | 23 (≈ 89.4 µM) | 14 (≈ 54.4 µM) | 23 (≈ 89.4 µM) | 16 (≈ 62.2 µM) | 13 (≈ 50.5 µM) | 1.05 | 1.25 | 1.04 | 1.2 | 1.29 |
| COC(=O)c1ccc(OC)c(OC)c1 [VERATRIC ACID METHYL ESTER] | 18 (≈ 91.7 µM) | 12 (≈ 61.2 µM) | 18 (≈ 91.7 µM) | 12 (≈ 61.2 µM) | 14 (≈ 71.4 µM) | 1.04 | 1.2 | 1.04 | 1.2 | 1.15 |
| COc1ccc(C(=O)O)cc1OC [VERATRIC ACID] | 18 (≈ 98.8 µM) | 9 (≈ 49.4 µM) | 16 (≈ 87.8 µM) | 11 (≈ 60.4 µM) | 14 (≈ 76.8 µM) | 1.01 | 1.31 | 1.06 | 1.22 | 1.11 |

The next lines start with results.

| MIC [1] [mg/L] | MIC [2] [mg/L] | MIC [3] [mg/L] | MIC [4] [mg/L] | MIC [5] [mg/L] | SMILES | -logMIC [1] | -logMIC [2] | -logMIC [3] | -logMIC [4] | -logMIC [5] |
| --- | --- | --- | --- | --- | --- | --- | --- | --- | --- | --- |
| 17 (≈ 56.2 µM) | 11.5 (≈ 38 µM) | 21 (≈ 69.5 µM) | 14 (≈ 46.3 µM) | 13 (≈ 43 µM) | COc1ccc(C(=O)Nc2ccc([N+](=O)[O-])cc2)cc1OC | 1.25 | 1.41 | 1.16 | 1.32 | 1.35 |
| 19 (≈ 65.1 µM) | 15 (≈ 51.4 µM) | 12 (≈ 41.1 µM) | 13.5 (≈ 46.3 µM) | 14.5 (≈ 49.7 µM) | COc1ccc(C(=O)Nc2ccc(Cl)cc2)cc1OC | 1.19 | 1.28 | 1.39 | 1.34 | 1.3 |
| 16.5 (≈ 61.3 µM) | 12.5 (≈ 46.4 µM) | 16.5 (≈ 61.3 µM) | 12.5 (≈ 46.4 µM) | 12 (≈ 44.6 µM) | COc1ccc(C(=O)N(CCO)CCO)cc1OC | 1.21 | 1.31 | 1.21 | 1.31 | 1.36 |
| 15 (≈ 51.4 µM) | 12 (≈ 41.1 µM) | 17 (≈ 58.3 µM) | 13.5 (≈ 46.3 µM) | 13.5 (≈ 46.3 µM) | COc1ccc(C(=O)Nc2ccccc2Cl)cc1OC | 1.28 | 1.39 | 1.23 | 1.34 | 1.34 |
| 17 (≈ 62.7 µM) | 15 (≈ 55.3 µM) | 18.5 (≈ 68.2 µM) | 13 (≈ 47.9 µM) | 11 (≈ 40.5 µM) | COc1ccc(C(=O)Nc2ccccc2C)cc1OC | 1.2 | 1.26 | 1.16 | 1.31 | 1.4 |
| 17 (≈ 59.2 µM) | 13 (≈ 45.2 µM) | 17 (≈ 59.2 µM) | 15 (≈ 52.2 µM) | 14 (≈ 48.7 µM) | COc1ccccc1NC(=O)c1ccc(OC)c(OC)c1 | 1.23 | 1.34 | 1.23 | 1.29 | 1.32 |
| 17 (≈ 62.7 µM) | 13 (≈ 47.9 µM) | 17 (≈ 62.7 µM) | 10 (≈ 36.9 µM) | 12.5 (≈ 46.1 µM) | COc1ccc(C(=O)Nc2cccc(C)c2)cc1OC | 1.2 | 1.31 | 1.2 | 1.42 | 1.35 |
| 18.5 (≈ 68.2 µM) | 13 (≈ 47.9 µM) | 17 (≈ 62.7 µM) | 13 (≈ 47.9 µM) | 12.5 (≈ 46.1 µM) | COc1ccc(C(=O)Nc2ccc(C)cc2)cc1OC | 1.15 | 1.31 | 1.2 | 1.32 | 1.35 |
| 18 (≈ 62.6 µM) | 12 (≈ 41.8 µM) | 19 (≈ 66.1 µM) | 12.5 (≈ 43.5 µM) | 11.5 (≈ 40 µM) | COc1ccc(NC(=O)c2ccc(OC)c(OC)c2)cc1 | 1.2 | 1.38 | 1.18 | 1.36 | 1.4 |
| 18 (≈ 59.5 µM) | 10.5 (≈ 34.7 µM) | 13 (≈ 43 µM) | 16 (≈ 52.9 µM) | 13 (≈ 43 µM) | COc1ccc(C(=O)Nc2cccc([N+](=O)[O-])c2)cc1OC | 1.22 | 1.46 | 1.36 | 1.27 | 1.36 |
| 17 (≈ 62.2 µM) | 15 (≈ 54.9 µM) | 19 (≈ 69.5 µM) | 12 (≈ 43.9 µM) | 12 (≈ 43.9 µM) | COc1ccc(C(=O)Nc2cccc(O)c2)cc1OC | 1.2 | 1.26 | 1.16 | 1.36 | 1.36 |
| 17.5 (≈ 70.2 µM) | 12 (≈ 48.1 µM) | 20 (≈ 80.2 µM) | 14 (≈ 56.2 µM) | 13 (≈ 52.1 µM) | COc1ccc(C(=O)N2CCCCC2)cc1OC | 1.15 | 1.33 | 1.1 | 1.25 | 1.28 |
